ChEMBL document CHEMBL3085744, “Hepatoprotective prenylaromadendrane-type diterpenes from the gum resin of Boswellia carterii” (J Nat Prod, 2013)
Calls of active or inactive are those of the source. The calls are words filed in the database; no cut-off is given here.

Legend:
[1] = Cytotoxicity against human Bel7402 cells by MTT assay; assay type: cell-based; conditions: Bel-7402
A549 = test: Cytotoxicity against human A549 cells by MTT assay; assay type: cell-based
[2] = Cytotoxicity against human BGC823 cells by MTT assay; assay type: cell-based; conditions: BGC-823
A2780 = test: Cytotoxicity against human A2780 cells by MTT assay; assay type: cell-based
Neuron = test: Neuroprotective activity against MPP+-induced neuronal cell injury in neurons (unknown origin); assay type: functional, cell-based
L02 [3] = test: Hepatoprotective activity against D-galactosamine-induced cell toxicity in human HL-7702 cells assessed as cell survival incubated for 1 hr prior to D-galactosamine-challenge measured after 24 hrs by MTT assay relative to normal cells; assay type: functional; set-up: concentration or dose not given beside the values
In short: (§1)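 HL-7702 cells (2 × 10^4 per well) precultured 24 h at 37 °C, 5% CO2 in RPMI 1640 with 10% fetal calf serum, penicillin and streptomycin. Test compound (10 μM) added in fresh medium for 1 h, then 25 mM D-galactosamine for 24 h. MTT 0.5 mg/mL 4 h, formazan in DMSO, OD 492 nm. Survival as % of normal; means ± SD, n = 3; bicyclol 10 μM as positive control.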

[4] = Hepatoprotective activity in human HL-7702 cells assessed as inhibition of D-galactosamine-induced cell toxicity incubated for 1 hr prior to D-galactosamine-challenge measured after 24 hrs by MTT assay relative to control; assay type: functional, L02
[5] = Cytotoxicity against human HCT8 cells by MTT assay; assay type: cell-based; conditions: HCT-8
L02 [6] = test: Hepatoprotective activity against D-galactosamine-induced cell toxicity in human HL-7702 cells assessed as cell survival at 10 uM incubated for 1 hr prior to D-galactosamine-challenge measured after 24 hrs by MTT assay relative to normal cells; assay type: functional; conditions: read-out: Survival; in short: as §1

| Compound | IC50 [1] [µM] | IC50 (A549) [µM] | IC50 [2] [µM] | IC50 (A2780) [µM] | Activity (Neuron) | Survival (L02 [3]) [%] | inhibition (INH) [4] [%] | IC50 [5] [µM] | viability at 10 µM (L02 [6]) [%] |
| --- | --- | --- | --- | --- | --- | --- | --- | --- | --- |
| C=C1CC[C@@H]2[C@H]([C@@H]3[C@H]1CC[C@]3(C)O)[C@@]2(C)/C=C/C=C(\C)C=O | > 10 | > 10 | > 10 | > 10 | inactive | 88 | 69.6 | > 10 |  |
| COC(=O)c1cc(OC)c2c(c1-c1c(CO)cc(OC)c3c1OCO3)OCO2 [BICYCLOL] |  |  |  |  |  |  | 42.5 |  | 76 |
| C=C1CC[C@@H]2[C@H]([C@@H]3[C@H]1CC[C@]3(C)O)[C@@]2(C)C(/C=C/C(C)(C)O)OC (stereo not given in full) | > 10 | > 10 | > 10 | > 10 | inactive |  |  | > 10 |  |
| C=C1CC[C@@H]2[C@H]([C@@H]3[C@H]1CC[C@]3(C)O)[C@@]2(C)C[C@H]1C=C(C)C(=O)O1 | > 10 | > 10 | > 10 | > 10 | inactive | 68 | 24.3 | > 10 |  |
| C=C1CC[C@@H]2[C@H]([C@@H]3[C@H]1CC[C@]3(C)O)[C@@]2(C)[C@@H]1C(=O)C(C)=C[C@H]1O | > 10 | > 10 | > 10 | > 10 | inactive |  |  | > 10 |  |
| C=C1CC[C@@H]2[C@H]([C@@H]3[C@H]1CC[C@]3(C)O)[C@@]2(C)/C=C/C=C(/C)CO | > 10 | > 10 | > 10 | > 10 | inactive | 69 | 26.1 | > 10 |  |
| C=C1CC[C@@H]2[C@H]([C@H]3[C@H](C)CC[C@@H]13)[C@@]2(C)C[C@H](O)/C=C(/C)CO | > 10 | > 10 | > 10 | > 10 | inactive | 73 | 36.3 | > 10 |  |
| C=C1CC[C@@H]2[C@H]([C@@H]3[C@H]1CC[C@]3(C)O)[C@@]2(C)C[C@@H]1C=C(C)C(=O)O1 | > 10 | > 10 | > 10 | > 10 | inactive | 73 | 33.6 | > 10 |  |
| C=C1CC[C@@H]2[C@H]([C@@H]3[C@H]1CC[C@]3(C)O)[C@@]2(C)CC/C=C(/C)CO | > 10 | > 10 | > 10 | > 10 | inactive | 73 | 33.6 | > 10 |  |
| C=C1CC[C@@H]2[C@H]([C@@H]3[C@H]1CC[C@]3(C)O)[C@@]2(C)C/C=C/C(C)(C)O | > 10 | > 10 | > 10 | > 10 | inactive | 70 | 27 | > 10 |  |
